Data reported in ChEMBL document CHEMBL3758165, “In vitro interactions between anidulafungin and nonsteroidal anti-inflammatory drugs on biofilms of Candida spp” (2016).
Values belong to the compound of their own block, whether it stands above or below them.

How the values were obtained:
Format in all cases: functional
Candida albicans [1] = assay: Antibiofilm activity against Candida albicans 17a18 by two dimensional checkerboard dilution method
Method in brief: (§1)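 Biofilms grown on sterilized PVC disks: 1·10^6 cfu/ml Candida cells adhered for 1.5 h at 37 °C with shaking, washed with PBS, then matured 48 h at 37 °C in RPMI 1640 (MOPS, pH 7). Preformed biofilms were washed and exposed to drug, alone or in two-dimensional checkerboard combination, in RPMI 1640 for 24 h at 37 °C on a rocker.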

Candida albicans [2] = assay: Antibiofilm activity against Candida albicans ATCC 24433 by two dimensional checkerboard dilution method; method in brief: as §1
Nakaseomyces glabratus [3] = assay: Antibiofilm activity against Candida glabrata ATCC 15126 by two dimensional checkerboard dilution method; method in brief: as §1
Candida albicans [4] = assay: Antibiofilm activity against Candida albicans ATCC 10231 by two dimensional checkerboard dilution method; method in brief: as §1
[5] = test system: Meyerozyma guilliermondii; assay: Antibiofilm activity against Candida guilliermondii a83 by two dimensional checkerboard dilution method; method in brief: as §1
[6] = test system: Meyerozyma guilliermondii; assay: Antibiofilm activity against Candida guilliermondii ATCC 6260 by two dimensional checkerboard dilution method; method in brief: as §1
Candida albicans [7] = assay: Antibiofilm activity against Candida albicans ATCC 90028 by two dimensional checkerboard dilution method; method in brief: as §1
[8] = test system: Meyerozyma guilliermondii; assay: Antibiofilm activity against Candida guilliermondii ATCC 6260 assessed as fractional inhibitory concentration by two dimensional checkerboard dilution method in presence of anidulafungin
Method in brief: (§2)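 Biofilms grown on PVC disks: 1·10^6 cfu/ml in RPMI 1640 (MOPS, pH 7), 1.5 h adhesion at 37 °C with shaking, PBS wash, 48 h maturation at 37 °C. Preformed biofilms exposed 24 h at 37 °C to anidulafungin/NSAID checkerboard combinations in RPMI. XTT-menadione reduction read at 490 nm. SMIC = 50% metabolic reduction versus drug-free control. Triplicate runs on different days; FIC index calculated.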

[9] = test system: Meyerozyma guilliermondii; assay: Antibiofilm activity against Candida guilliermondii a83 assessed as fractional inhibitory concentration by two dimensional checkerboard dilution method in presence of anidulafungin; method in brief: as §2
Nakaseomyces glabratus [10] = assay: Antibiofilm activity against Candida glabrata ATCC 15126 assessed as fractional inhibitory concentration by two dimensional checkerboard dilution method in presence of anidulafungin; method in brief: as §2
Candida albicans [11] = assay: Potentiation of anidulafungin-induced antibiofilm activity against Candida albicans ATCC 90028 at 0.1 uM to 100 mM after 48 hrs by XTT reduction assay relative to control; set-up: scale not given: the % may be the effect or the level left; method in brief: as §1
Nakaseomyces glabratus [12] = assay: Antibiofilm activity against Candida glabrata ATCC 15126 by two dimensional checkerboard dilution method in presence of anidulafungin; method in brief: as §1
[13] = test system: Meyerozyma guilliermondii; assay: Antibiofilm activity against Candida guilliermondii ATCC 6260 by two dimensional checkerboard dilution method in presence of anidulafungin; method in brief: as §1
Nakaseomyces glabratus [14] = assay: Antibiofilm activity against Candida glabrata ATCC 15126 at 0.1 uM to 100 mM after 48 hrs by XTT reduction assay relative to control; set-up: scale not given: the % may be the effect or the level left; method in brief: as §1
[15] = test system: Meyerozyma guilliermondii; assay: Antibiofilm activity against Candida guilliermondii a83 at 0.1 uM to 100 mM after 48 hrs by XTT reduction assay relative to control; set-up: scale not given: the % may be the effect or the level left; method in brief: as §1
Candida albicans [16] = assay: Antibiofilm activity against Candida albicans ATCC 10231 by two dimensional checkerboard dilution method in presence of anidulafungin; method in brief: as §1
Candida albicans [17] = assay: Antibiofilm activity against Candida albicans ATCC 90028 assessed as fractional inhibitory concentration by two dimensional checkerboard dilution method in presence of anidulafungin; method in brief: as §2
Candida albicans [18] = assay: Antibiofilm activity against Candida albicans ATCC 24433 assessed as fractional inhibitory concentration by two dimensional checkerboard dilution method in presence of anidulafungin; method in brief: as §2
Nakaseomyces glabratus [19] = assay: Potentiation of anidulafungin-induced antibiofilm activity against Candida glabrata 18a10 assessed as anidulafungin-fractional inhibitory concentration index by two dimensional checkerboard dilution method; method in brief: as §2
Nakaseomyces glabratus [20] = assay: Potentiation of anidulafungin-induced antibiofilm activity against Candida glabrata ATCC 15126 assessed as anidulafungin-fractional inhibitory concentration index by two dimensional checkerboard dilution method; method in brief: as §2
[21] = test system: Meyerozyma guilliermondii; assay: Potentiation of anidulafungin-induced antibiofilm activity against Candida guilliermondii ATCC 6260 at 0.1 uM to 100 mM after 48 hrs by XTT reduction assay relative to control; set-up: scale not given: the % may be the effect or the level left; method in brief: as §1
[22] = test system: Meyerozyma guilliermondii; assay: Antibiofilm activity against Candida guilliermondii a83 by two dimensional checkerboard dilution method in presence of anidulafungin; method in brief: as §1
Candida albicans [23] = assay: Antibiofilm activity against Candida albicans ATCC 10231 assessed as fractional inhibitory concentration by two dimensional checkerboard dilution method in presence of anidulafungin; method in brief: as §2
Candida albicans [24] = assay: Potentiation of anidulafungin-induced antibiofilm activity against Candida albicans 17a18 at 0.1 uM to 100 mM after 48 hrs by XTT reduction assay relative to control; set-up: scale not given: the % may be the effect or the level left; method in brief: as §1
Nakaseomyces glabratus [25] = assay: Antibiofilm activity against Candida glabrata 18a10 by two dimensional checkerboard dilution method in presence of anidulafungin; method in brief: as §1
Nakaseomyces glabratus [26] = assay: Potentiation of anidulafungin-induced antibiofilm activity against Candida glabrata ATCC 15126 at 0.1 uM to 100 mM after 48 hrs by XTT reduction assay relative to control; set-up: scale not given: the % may be the effect or the level left; method in brief: as §1
Candida albicans [27] = assay: Potentiation of anidulafungin-induced antibiofilm activity against Candida albicans ATCC 10231 at 0.1 uM to 100 mM after 48 hrs by XTT reduction assay relative to control; set-up: scale not given: the % may be the effect or the level left; method in brief: as §1
[28] = test system: Meyerozyma guilliermondii; assay: Potentiation of anidulafungin-induced antibiofilm activity against Candida guilliermondii a410 at 0.1 uM to 100 mM after 48 hrs by XTT reduction assay relative to control; set-up: scale not given: the % may be the effect or the level left; method in brief: as §1
[29] = test system: Meyerozyma guilliermondii; assay: Potentiation of anidulafungin-induced antibiofilm activity against Candida guilliermondii ATCC 6260 assessed as anidulafungin-fractional inhibitory concentration index by two dimensional checkerboard dilution method; method in brief: as §2
Candida albicans [30] = assay: Antibiofilm activity against Candida albicans ATCC 24433 by two dimensional checkerboard dilution method in presence of anidulafungin; method in brief: as §1
Candida albicans [31] = assay: Potentiation of anidulafungin-induced antibiofilm activity against Candida albicans ATCC 90028 assessed as anidulafungin-fractional inhibitory concentration index by two dimensional checkerboard dilution method; method in brief: as §2
Candida albicans [32] = assay: Potentiation of anidulafungin-induced antibiofilm activity against Candida albicans ATCC 10231 assessed as anidulafungin-fractional inhibitory concentration index by two dimensional checkerboard dilution method; method in brief: as §2
[33] = test system: Meyerozyma guilliermondii; assay: Potentiation of anidulafungin-induced antibiofilm activity against Candida guilliermondii a83 at 0.1 uM to 100 mM after 48 hrs by XTT reduction assay relative to control; set-up: scale not given: the % may be the effect or the level left; method in brief: as §1
[34] = test system: Meyerozyma guilliermondii; assay: Antibiofilm activity against Candida guilliermondii a410 assessed as fractional inhibitory concentration by two dimensional checkerboard dilution method in presence of anidulafungin; method in brief: as §2
Candida albicans [35] = assay: Antibiofilm activity against Candida albicans 17a18 assessed as fractional inhibitory concentration by two dimensional checkerboard dilution method in presence of anidulafungin; method in brief: as §2
Candida albicans [36] = assay: Potentiation of anidulafungin-induced antibiofilm activity against Candida albicans ATCC 24433 assessed as anidulafungin-fractional inhibitory concentration index by two dimensional checkerboard dilution method; method in brief: as §2
Nakaseomyces glabratus [37] = assay: Potentiation of anidulafungin-induced antibiofilm activity against Candida glabrata 18a10 at 0.1 uM to 100 mM after 48 hrs by XTT reduction assay relative to control; set-up: scale not given: the % may be the effect or the level left; method in brief: as §1
Candida albicans [38] = assay: Antibiofilm activity against Candida albicans 17a18 at 0.1 uM to 100 mM after 48 hrs by XTT reduction assay relative to control; set-up: scale not given: the % may be the effect or the level left; method in brief: as §1
Candida albicans [39] = assay: Potentiation of anidulafungin-induced antibiofilm activity against Candida albicans 17a18 assessed as anidulafungin-fractional inhibitory concentration index by two dimensional checkerboard dilution method; method in brief: as §2

SMILES: CCCCCOc1ccc(-c2ccc(-c3ccc(C(=O)N[C@@H]4C[C@@H](O)[C@@H](O)NC(=O)[C@@H]5[C@@H](O)[C@@H](C)CN5C(=O)[C@H]([C@@H](C)O)NC(=O)[C@H]([C@H](O)[C@@H](O)c5ccc(O)cc5)NC(=O)[C@@H]5C[C@@H](O)CN5C(=O)[C@H]([C@H](C)O)NC4=O)cc3)cc2)cc1
MIC (Candida albicans [1]): 2 µg/mL
MIC (Candida albicans [2]): 2 µg/mL
MIC (Nakaseomyces glabratus [3]): 2 µg/mL
MIC (Candida albicans [4]): 2 µg/mL
MIC [5]: 2 µg/mL
MIC [6]: 2 µg/mL
MIC (Candida albicans [7]): 2 µg/mL

MIC (Candida albicans [1]): 200 µM
MIC (Nakaseomyces glabratus [12]): 10 µM
MIC (Candida albicans [2]): 1000 µM
MIC [13]: 100 µM
MIC (Nakaseomyces glabratus [3]): 200 µM
MIC (Candida albicans [16]): 10 µM
MIC [22]: 10 µM
MIC (Candida albicans [4]): 200 µM
MIC (Nakaseomyces glabratus [25]): 10 µM
MIC [5]: 200 µM
MIC (Candida albicans [30]): 100 µM
MIC [6]: 1000 µM
MIC (Candida albicans [7]): 1000 µM
SMILES: CC(=O)Oc1ccccc1C(=O)O [ASPIRIN]
Ratio [8]: 0.1
Ratio [9]: 0.05
Ratio (Nakaseomyces glabratus [10]): 0.05
Activity (Candida albicans [11]): 57.84%
Activity (Nakaseomyces glabratus [14]): 29.02%
Activity [15]: 46.22%
Ratio (Candida albicans [17]): 0.05
Ratio (Candida albicans [18]): 0.1
fractional inhibitory concentration index (FICI) (Nakaseomyces glabratus [19]): 0.1
fractional inhibitory concentration index (FICI) (Nakaseomyces glabratus [20]): 0.1
Activity [21]: 50.37%
Ratio (Candida albicans [23]): 0.05
Activity (Candida albicans [24]): 51.74%
Activity (Nakaseomyces glabratus [26]): 49.78%
Activity (Candida albicans [27]): 82.81%
Activity [28]: 41.54%
fractional inhibitory concentration index (FICI) [29]: 0.15
fractional inhibitory concentration index (FICI) (Candida albicans [31]): 0.1
fractional inhibitory concentration index (FICI) (Candida albicans [32]): 0.1
Activity [33]: 45.32%
Ratio [34]: 0.1
Ratio (Candida albicans [35]): 0.05
fractional inhibitory concentration index (FICI) (Candida albicans [36]): 0.15
Activity (Nakaseomyces glabratus [37]): 48.58%
Activity (Candida albicans [38]): 46.55%
fractional inhibitory concentration index (FICI) (Candida albicans [39]): 0.1
